Results published in PMC6440450 (International Journal of Nanomedicine, 2019).
Where two headings read alike, the source gives them in different places.

Columns and labels:
[1] = decitabine solution, human plasma, same conditions, after 6 hours; cited from earlier work
[2] = phosphate buffer, 37°C, after 24 hours; cited from earlier work
[3] = system: HEL cells; assay: Cell-cycle analysis; format: cell-based, human; settings: 72 hours, decitabine solution 1,000 nM
In short: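 HEL cells (RPMI 1640, 10% FBS, 1% antibiotics, 37°C, 5% CO2) were seeded at 5×10^4/well. After 24 h, they were treated with the test compound solution (1,000 nM), prodrug-loaded lipid nanocapsules (2,500 nM), excipient-matched blank nanocapsules or medium for 72 h. Cells were ethanol-fixed (70%, cold) and stained 15 min in the dark with 40 µg/mL propidium iodide plus 100 µg/mL RNase A. Phases were fitted by the Dean Jett Fox model. n=3 plates in triplicate; Mann–Whitney versus medium.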

[4] = cited from earlier work
[5] = system: human erythroleukemia cell line (HEL); assay: In vitro cell proliferation; format: cell-based; settings: 72 hours exposure
In short: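 HEL cells were seeded at 5×10^3/well and treated 24 h later for 72 h. Doses were 12.5–2,500 nM for the lipid prodrug (free or nanocapsule-loaded) and 5–1,000 nM for the parent nucleoside; blank nanocapsules were excipient-matched. Pellets were frozen at −80°C for ≥48 h, then read by CyQuant. Medium-only wells defined 100% viability. Three independent experiments in quadruplicate; Mann–Whitney test.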

## Nc1ncn([C@H]2C[C@H](O)[C@@H](CO)O2)c(=O)n1 [Decitabine]
[1]
  Initial concentration recovered: < 40%
[2]
  Initial concentration recovered: < 50%
[3]
  Cells arrested in G2/M: 17.2%
[4]
  Half-life in plasma: 15 to 25 min
[5]
  Concentration above which cell viability decreased: above 50 nM
